Shown are actives, neighbours in structure and some others; about 1.8% of the full set was active somewhere.
MT1-MMP act inh: blocks activation of human MT1-MMP | P50281 | HT1080 RFP-PRO-GFP cells, GFP/RFP ratio fluorescence, overnight; percent of plate control window, DMSO zero | GFP/RFP ratio change, % at 20 µM | hit rate 0.061% among 360,000 | AID 651647;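 active = GFP/RFP ratio change of at least 30% with cell ATP level not reduced by more than half and red fluorescence within 50% of control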
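Material: RFP-PRO-GFP reporter HT1080 cells. Dosing: single-point 20 µM compound, 1% DMSO. Controls: DMSO and RFP-L50D-GFP cell wells. Timing: cells overnight before dosing, compound overnight, 37 °C, 5% CO2. Measure: GFP/RFP fluorescence ratio.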
PREPL inhibitor: human PREPL enzyme inhibition | Q4J6C6 | recombinant PREPL, fluorescence polarization activity-based probe | inhibition, % at 5.96 µM | hit rate 0.68% among 320,000;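 note: 0% = enzyme with DMSO and 100% = wells lacking enzyme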
Target sequence (Q4J6C6 whole entry, looked up): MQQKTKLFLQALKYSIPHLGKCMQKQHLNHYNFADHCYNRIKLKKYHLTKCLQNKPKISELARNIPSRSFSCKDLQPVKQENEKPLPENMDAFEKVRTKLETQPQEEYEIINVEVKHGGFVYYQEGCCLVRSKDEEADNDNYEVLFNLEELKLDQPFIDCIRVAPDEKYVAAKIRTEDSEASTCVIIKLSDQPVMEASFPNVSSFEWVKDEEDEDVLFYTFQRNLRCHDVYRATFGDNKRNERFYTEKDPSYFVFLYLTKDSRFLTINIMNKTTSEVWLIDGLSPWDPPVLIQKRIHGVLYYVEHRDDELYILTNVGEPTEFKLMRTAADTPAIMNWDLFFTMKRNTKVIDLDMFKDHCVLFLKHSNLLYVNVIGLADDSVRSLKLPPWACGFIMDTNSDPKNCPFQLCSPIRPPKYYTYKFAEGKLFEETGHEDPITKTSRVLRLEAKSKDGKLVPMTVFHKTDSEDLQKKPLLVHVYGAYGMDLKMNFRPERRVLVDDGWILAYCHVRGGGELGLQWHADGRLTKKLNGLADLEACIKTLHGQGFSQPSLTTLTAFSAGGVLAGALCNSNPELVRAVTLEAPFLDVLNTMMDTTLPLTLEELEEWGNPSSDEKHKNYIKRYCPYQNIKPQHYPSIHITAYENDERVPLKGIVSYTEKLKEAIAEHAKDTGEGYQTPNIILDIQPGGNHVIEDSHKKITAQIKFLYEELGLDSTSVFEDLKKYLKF
iPSC survival up: enhancers of human iPSC single-cell survival; hiPSC single-cell survival, ATPlite luminescence; 100% = ROCK inhibitor wells, 0% = DMSO; survival enhancement, % at 20 µM; hit rate 0.044% among 360,000; AID 602274; in the data active = survival enhancement above about 18%;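 note: cells exposed to compounds for 16 hours before the ATP read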
E coli Lon inh: E. coli protease La inhibition. AID 602123. inhibition, % at 7.94 µM. P0A9M0. purified E. coli Lon protease, fluorescence polarization. hit rate 0.42% among 360,000; in the data active = inhibition above about 13%, passing the limit was not always enough;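 note: 0% = enzyme with probe and DMSO and 100% = no enzyme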
TbMetRS inhib: Trypanosoma brucei MetRS inhibition. purified T. brucei MetRS, ATP depletion, Kinase-Glo luminescence. inhibition, % at 11.9 µM. hit rate 0.4% among 360,000. AID 624268;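 active = inhibition above a per-plate cutoff of the control wells' mean inhibition plus 3 SD, cut at about 5.5% in these data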;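 note: 0% = DMSO wells median and 100% = median of wells with control inhibitor compound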
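Dosing: 11.9 µM single point; system: parasite MetRS enzyme; technique: luminescence of leftover ATP; times: 15 min enzyme-compound preincubation, 2 h reaction, 10 min detection, 25 °C; replicates: each compound tested once; read-out basis: percent inhibition relative to median high and low control wells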
SKN-1 block: inhibitors of C. elegans SKN-1; C. elegans VP596 Pgst-4::GFP/RFP ratio, acrylamide-induced, 24 h; hit rate 0.49% among 360,000; inhibition, % at 21.8 µM; AID 624304;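 active = interference check ratio from 0.5 to 1.5 plus GFP to RFP signal ratio inhibition reaching or exceeding a fixed threshold, cut at about 30% in these data, passing the limit was not always enough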
PREPL inh cf: human PREPL inhibition, confirmation; shares compounds with PREPL inhibitor; recombinant PREPL, fluorescence polarization activity probe; inhibition, % at 5.96 µM; hit rate 67% among 2,000;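 note: 0% = protein with DMSO and 100% = wells lacking protein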
Numbers without * were called inactive; . = no result shown. Cut-off read from the data, not from the text of the source, unless noted: active = inhibition above about 43%; inactive = the rest.

SMILES | MT1-MMP act inh | PREPL inhibitor | iPSC survival up | E coli Lon inh | TbMetRS inhib | SKN-1 block | PREPL inh cf
CN(CCc1ccccc1)c1cc2c(c3c1ccn3C)C1CCC2C1 (centres undefined) | -2 | . | -1 | -14 | 0 | 14 | .
C/C(CC(=O)NC12CC3CC(CC(C3)C1)C2)=N\NC(=O)c1cnccn1 | 2 | 2 | -1 | -9 | -1 | 3 | .
CCOC(=O)C1(CCOc2ccccc2)CCN(Cc2cc(OC)ccc2OC)CC1 | 0 | 50* | -1 | 9 | -1 | -4 | 39
CC(C)[C@H](CN1CCC[C@H]1CN1C(N)=NC[C@@H]1Cc1ccccc1)N1C[C@@H](Cc2ccccc2)N(CCc2ccc(Cl)c(Cl)c2)C1=N | 1 | 53* | 5 | 7 | 0 | -6 | 53*
[O-][n+]1cc(Cl)cc(Cl)c1 | 2 | . | 1 | -4 | 0 | -3 | .
C#CCOCCOCCOCCNc1nc(N2CCN(C(=O)[C@H](CCCCN)n3cc([C@@H](N)CO)nn3)CC2)nc(N2CCN(C(=O)[C@H](Cc3cc4ccccc4[nH]3)n3cc([C@@H](N)Cc4ccc(O)cc4)nn3)CC2)n1 | . | 55* | . | . | . | . | 50*
CCO[C@H]1OC(C(=O)N2CCN(Cc3ccc4c(c3)OCO4)CC2)=C[C@@H](c2ccc(Br)cc2)[C@@H]1CCCO | -4 | 47* | -2 | -4 | 0 | -9 | 44*
Oc1sc(C=Nc2ccccc2)c2ccccc12 | -159 | 39 | -2 | -170 | 1 | 22 | .
CCCCC[C@@H](C)N1C[C@@H](COCc2ccccc2)Oc2cc(N3CC[C@H](N(C)C)C3)ccc2S1(=O)=O | 1 | . | -1 | -4 | -1 | 15 | .
CCNc1nc(NC(N)=S)nc(NC(C)(C)C)n1 | 0 | 3 | -4 | 0 | 0 | -5 | .
Cc1c(C#N)sc2nc(-c3ccccc3)nc(N3CCCC3)c12 | 11 | -8 | 0 | -6 | -1 | 5 | .
CN(CC(=O)Nc1ccc(Cl)c(C(F)(F)F)c1)C(=O)Cc1n[nH]c(=O)c2ccccc12 | -9 | 57* | 0 | -17 | 1 | 7 | 15
C[C@@H]1CN([C@@H](C)CO)C(=O)Cc2cc(NC(=O)Nc3ccc4c(c3)OCO4)ccc2O[C@@H]1CN(C)C(=O)NC1CCCCC1 | 1 | 54* | -1 | 1 | -2 | -2 | 46*
FC(F)(F)c1ccc(Oc2ccc3ccccc3c2Br)nc1 | -7 | 2 | -1 | 3 | 0 | 16 | .
COC(=O)NNC(=O)CCCOc1ccc(Cl)cc1Cl | 4 | 8 | -1 | -3 | 2 | -3 | .
COc1cccc(-c2nn(-c3ccccc3)cc2CNC(C)Cn2cncn2)c1 (centres undefined) | 8 | -7 | -1 | -4 | -1 | 2 | .
C#CCNC(=O)C1=C[C@@H](c2ccc(C#C)cc2)[C@H](CCCO)[C@@H](OCC)O1 | 4 | -4 | 2 | -8 | 0 | -1 | .
CC(C)(C)[C@@H]1COC(=O)[C@H](Cc2ccc(F)cc2)CC/C=C\C[C@@H](CC(=O)N(CCO)Cc2ccccc2)C(=O)N1 | 0 | 47* | -1 | 3 | 0 | -8 | 51*
CCOc1ccc(NC(=O)c2cccc(NC3=NC4CS(=O)(=O)CC4S3)c2)cc1 (centres undefined) | 3 | 0 | -1 | -14 | 0 | -3 | .
CC(C)[C@@H](C(=O)N[C@@H](CCc1ccc(O)cc1)C(=O)O)N(C)C(=O)[C@H](CO)NC(=O)[C@@H](O)[C@H](N)CCCCCCCCl | 0 | . | -1 | -4 | 1 | 4 | .
O=C(N/N=C/c1cc(Cl)c(O)c(Cl)c1)c1cc2c(ccc3ccccc32)o1 | 1 | 59* | 2 | 4 | 0 | 25 | 69*
CN(CC(=O)Nc1ccc(F)c(F)c1F)C(=O)c1ccc2c(c1)NC(=O)CS2 | 0 | 29 | 0 | -9 | 0 | 7 | .
O=C(CCn1c(=O)oc2ccccc21)N1CCN(c2ccccc2F)CC1 | 4 | 62* | 0 | -3 | 0 | 13 | 8
COCCCNC(=O)/C(C#N)=C/c1c(N2CCN(c3ccc(OC)cc3)CC2)nc2c(C)cccn2c1=O | 1 | 51* | 0 | 1 | -2 | -10 | 52*
C[C@@H](CN1CCC[C@H]1CN1C(N)=NC[C@@H]1Cc1ccccc1)N1C[C@@H](Cc2ccccc2)N(CCc2ccc(Cl)c(Cl)c2)C1=N | 5 | 46* | -1 | 0 | 0 | 4 | 38
SMILES | MT1-MMP act inh | PREPL inhibitor | iPSC survival up | E coli Lon inh | TbMetRS inhib | SKN-1 block | PREPL inh cf
O=C(NNC(=S)Nc1ccccc1Cl)c1ccncc1 | -1 | 13 | 0 | 3 | 0 | 19 | .
Cc1c(CN2CCN(CC(C)C)C(CCO)C2)[nH]c2ccc(Cl)cc12 (centres undefined) | 1 | 46* | -1 | 2 | 1 | 5 | 44*
CN(Cc1ccon1)C(=O)CC1C(=O)NCCN1CC1CCCCC1 (centres undefined) | 2 | 7 | 2 | 7 | -1 | 3 | .
O=C(NC1CCCC1)C(C1CC1)n1c(-c2ccnc3ccccc23)nc2ccccc21 (centres undefined) | -5 | . | . | . | 0 | 6 | .
CN(CCC(=O)Nc1ccc2c(c1)OCO2)Cc1ccccc1 | 3 | 13 | -1 | -3 | 2 | 7 | .
COCCNC(=O)c1cc2c(c(-c3cccc(-c4cc5ccccc5o4)c3)n1)[C@@H](CCO)N(S(=O)C(C)(C)C)C2 (some centres undefined) | 0 | . | 4 | -25 | 0 | 9 | .
C[C@H](CO)N1C[C@H](C)[C@@H](CN(C)S(=O)(=O)c2ccc(F)cc2)Oc2c(NC(=O)Cc3ccccc3)cccc2C1=O | -2 | 44* | 1 | 4 | 0 | 12 | 30
COc1ccc(NC(=O)N(CCN2CCCC2)Cc2cc3cc(OC)c(OC)cc3[nH]c2=O)cc1 | -1 | 58* | 2 | -2 | 0 | -2 | 18
O=C(CCSc1ccccc1)NNC(=O)c1ccccc1F | 5 | 4 | 1 | 2 | 0 | -10 | .
CCOc1ccc(C(=O)CSc2nnc3ccccn23)cc1 | -1 | 7 | 0 | -1 | 0 | 3 | .
O=C(C1=C[C@@H](c2ccc(C(F)(F)F)cc2)C[C@@H](OCCCCO)O1)N1CCN(Cc2ccccc2)CC1 | -1 | 66* | 0 | -2 | 0 | -8 | 56*
CCCCCc1cc(=O)oc2c(C(CCN3CCCC3)c3ccc(N(C)C)cc3)c(OC)cc(OC)c12 (centres undefined) | 3 | 50* | -5 | 1 | 0 | 12 | 49*
COc1ccc(CCNC2=CC(=O)CCC2)cc1OC | 2 | . | 0 | 0 | 0 | -1 | .
CSc1ncnc2c1ncn2CCCN1CCN(Cc2cccc3ccccc23)CC1 | 5 | . | -1 | -2 | -1 | 0 | .
CC(=O)N1CCN(c2ccc(NCc3cccc(C)c3)cc2)CC1 | 12 | 59* | 2 | 5 | 0 | 9 | 34
CCCNC1(C(N)=O)CCN(Cc2ccccc2)CC1 | 10 | . | -2 | 6 | -1 | 4 | .
COC(=O)CSc1nc2ncc(Cl)cc2[nH]1 | 0 | -5 | 6 | -7 | 0 | 9 | .

Assay outcomes from PubChem.
